# Calls of active or inactive are those of the source. The rule behind the calls is not given here. Non-standard residues stand in square brackets, D forms with d. Residues, ends and D or L forms follow the SMILES beside them. Cha = N[C@@H](CC1CCCCC1)C(=O)O
# Legend:
# Rattus norvegicus [1] = species on record: Rattus norvegicus; test: Vasodepressor activity in rat assessed as ratio of intraarterial dose of bradykinin to dose of compound that produce 20 mmHg fall in mean blood pressure; type: functional, Artery
# In short: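 Male rats were anesthetized with Dial-urethan. Mean arterial pressure was recorded from the femoral artery. Drugs were given in saline by intracarotid injection. The ratio compares bradykinin and analogue doses that each lower mean pressure by 20 mmHg.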
# Rattus norvegicus [2] = species on record: Rattus norvegicus; test: Antagonist activity at bradykinin receptor in estrous rat uterus assessed as inhibition of bradykinin-induced myotropic activity at 1 x 10^-6 M preincubated for 2 mins followed by bradykinin addition; type: tissue-based
# In short: (§1)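 Uteri from estrous virgin rats were suspended in modified deJalon's solution containing 20 mg/L CaCl2, kept at 30 °C and gassed with 98% O2-2% CO2. Isotonic contractions were recorded under 1 g tension. Analogue was added to the bath 2 min before various doses of bradykinin. Potency was compared at the concentration giving 50% maximal contraction.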
# Rattus norvegicus [3] = test: Vasodepressor activity in rat assessed as ratio of bradykinin dose to compound intravenous dose that produce 20 mmHg fall in mean blood pressure; type: functional
# Rattus norvegicus [4] = species on record: Rattus norvegicus; test: Intrinsic activity at bradykinin receptor in estrous rat uterus assessed as ratio of bradykinin dose to compound dose to give 50% maximum myotropic activity
# In short: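 Uteri from estrous virgin rats were bathed in modified deJalon's solution with 20 mg/L CaCl2, at 30 °C, gassed with 98% O2-2% CO2. Isotonic contractions were recorded under 1 g tension. Full dose-response curves were run for bradykinin and analogue. The potency ratio was taken at the dose giving 50% maximal contraction.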
# Cavia porcellus = species on record: Cavia porcellus; test: Intrinsic activity at bradykinin receptor in guinea pig ileum assessed as ratio of bradykinin dose to compound dose to give 50% maximum myotropic activity; type: tissue-based
# In short: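 Strips of terminal guinea pig ileum, 2–3 cm long, were held in Tyrode's solution at 36 °C and bubbled with 95% O2-5% CO2. Isotonic contractions were recorded under 1 g tension. Full dose-response curves were run for bradykinin and analogue. The potency ratio was taken at the dose giving 50% maximal contraction.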
# Rattus norvegicus [5] = species on record: Rattus norvegicus; test: Antagonist activity at bradykinin receptor in estrous rat uterus assessed as inhibition of bradykinin-induced myotropic activity at 1 x 10^-5 M preincubated for 2 mins followed by bradykinin addition; type: tissue-based; in short: as §1
# Rattus norvegicus [6] = species on record: Rattus norvegicus; test: Antagonist activity at bradykinin receptor in estrous rat uterus assessed as inhibition of bradykinin-induced myotropic activity at 2.5 x 10^-6 M preincubated for 2 mins followed by bradykinin addition; type: tissue-based; in short: as §1
Compound,Ratio (Rattus norvegicus [1]),inhibition (Rattus norvegicus [2]),Ratio (Rattus norvegicus [3]),Ratio (Rattus norvegicus [4]),Ratio (Cavia porcellus),inhibition (Rattus norvegicus [5]),inhibition (Rattus norvegicus [6])
H-RPPGFSPIR-OH,0.00056,inactive,,,,,
N=C(N)NCCC[C@H](NC(=O)[C@H](CC1CCCCC1)NC(=O)[C@@H]1CCCN1C(=O)[C@H](CO)NC(=O)[C@H](CC1CCCCC1)NC(=O)CNC(=O)[C@@H]1CCCN1C(=O)[C@@H]1CCCN1C(=O)[C@@H](N)CCCNC(=N)N)C(=O)O (H-RPPG[Cha]SP[Cha]R-OH),,,1,0.33,1,,
H-RPPGISPIR-OH,< 0.00018,,,< 0.0002,,inactive,
H-RPPGISPFR-OH,0.00018,,,0.00028,,,inactive

# — ChEMBL document CHEMBL3244415, “Synthesis and pharmacological properties of [5-isoleucine]-, [8-isoleucine]-, and [5,8-diisoleucine]bradykinin” (1979)
